Measured values taken from ChEMBL document CHEMBL3259682, “Synthesis, β-haematin inhibition, and in vitro antimalarial testing of isocryptolepine analogues: SAR study of indolo[3,2-c]quinolines with various substituents at C2, C6, and N11” (Bioorg Med Chem, 2014).

Molecular target: not listed separately
Experiment: Binding affinity to haematin assessed as inhibition of beta-haematin formation after 5 to 6 hrs by pyridine-ferrichrome-based method
Conditions: not given
Summary of the method: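 Detergent (NP-40) mediated β-haematin formation assay, run manually. Compounds came from 20, 2 and 0.4 mM DMSO stocks, tested at 0–1000 µM final. Haematin was 100 µM final in 0.5 M acetate buffer, pH 4.8. Incubation was 5–6 h at 37 °C. Read-out used the pyridine-ferrichrome method with UV–vis absorbance. IC₅₀ came from sigmoidal dose–response fits.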

`Cn1c2ccccc2c2c(NCC(C)(C)CN)nc3ccc(Cl)cc3c21` and `Cn1c2ccccc2c2c(NCC(C)(C)CN)nc3ccc(Br)cc3c21` are within 1.5-fold of each other in IC50: 38.4 µM for the first, 41.2 µM for the second.

Going from `NCCCCNc1nc2ccccc2c2[nH]c3ccccc3c12` to `OCCCNc1nc2ccccc2c2[nH]c3ccccc3c12`, the IC50 rises from 62 µM to 287 µM (4.6-fold).

Going from `Cn1c2ccccc2c2c(NCC(C)(C)CN)nc3ccccc3c21` to `CN(C)CCCNc1nc2ccccc2c2c1c1ccccc1n2C`, the IC50 rises from 1000 µM to > 1000 µM.

`Cc1ccc2nc(NCCCN)c3c4ccccc4n(C)c3c2c1` and `Cn1c2ccccc2c2c(NCCCN)nc3ccc(Br)cc3c21` are within 1.5-fold of each other in IC50: 29.5 µM for the first, 26.6 µM for the second.

`Cn1c2ccccc2c2c(Cl)nc3ccccc3c21` and `Clc1nc2ccccc2c2[nH]c3ccccc3c12` cannot be ordered by IC50: > 1000 µM for the first, > 1000 µM for the second.

`Cn1c2ccccc2c2c(NCCCNC(=O)Nc3ccccc3)nc3ccccc3c21` and `O=C(NCCCNc1nc2cccc(Br)c2c2[nH]c3ccccc3c12)Nc1ccccc1` are within 1.5-fold of each other in IC50: 22.7 µM for the first, 22 µM for the second.

Compared with `CCN(CC)CCCC(C)Nc1ccnc2cc(Cl)ccc12` (stereo not drawn) [CHLOROQUINE], `CCN(CC)Cc1cc(Nc2ccnc3cc(Cl)ccc23)ccc1O` is 2.7-fold lower in IC50: 30 µM for the first, 11 µM for the second. The second is the more potent here.

`NCCCNc1nc2ccc(Br)cc2c2[nH]c3ccccc3c12` and `NCCCNc1nc2ccc(F)cc2c2[nH]c3ccccc3c12` are within 1.5-fold of each other in IC50: 19.4 µM for the first, 14.3 µM for the second.

`c1ccc2c(c1)nc(NCC1CCCO1)c1c3ccccc3[nH]c21` (stereo not drawn) and `c1ccc2c(c1)nc(N1CCCNCC1)c1c3ccccc3[nH]c21` are within 1.5-fold of each other in IC50: 148 µM for the first, 171 µM for the second.

Compared with `O=C(NCCCNc1nc2ccc([N+](=O)[O-])cc2c2[nH]c3ccccc3c12)Nc1ccccc1`, `Cc1ccc2nc(NCCCN)c3c4ccccc4[nH]c3c2c1` is 4-fold higher in IC50: 15.2 µM for the first, 60.9 µM for the second. The first is the more potent here.

First: CN(C)CCCNc1nc2ccc(Cl)cc2c2c1c1ccccc1n2C
Second: CN(C)CCCNc1nc2ccc(Br)cc2c2c1c1ccccc1n2C
The IC50 of the first is 1.5-fold lower: 25.9 µM for the first, 39.9 µM for the second. The first is the more potent here.

`Cn1c2ccccc2c2c(NCCCN)nc3ccc(F)cc3c21` and `Cn1c2ccccc2c2c(NCCCN)nc3ccc(Cl)cc3c21` are within 1.5-fold of each other in IC50: 25.8 µM for the first, 28 µM for the second.

`NCCCN1CCN(CCCNc2nc3ccccc3c3[nH]c4ccccc4c23)CC1` and `COc1ccc(Nc2nc3ccccc3c3[nH]c4ccccc4c23)c(OC)c1` are within 1.5-fold of each other in IC50: 62.4 µM for the first, 44.1 µM for the second.

System: L6
Experiment: Cytotoxicity against rat L6 cells after 70 hrs by Alamar Blue assay
Type: functional, cell-based
Conditions: L6, 70 h
Summary of the method: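 Rat skeletal myoblast L6 cells, 4000 per well, in RPMI 1640 with 1% L-glutamine and 10% fetal bovine serum. Eleven 3-fold serial drug dilutions were tested. Alamar Blue was added for a final 2 h. Fluorescence was read at excitation 536 nm and emission 588 nm. IC₅₀ is the mean of two independent assays.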

`Cn1c2ccccc2c2c(NCC(C)(C)CN)nc3ccc(Cl)cc3c21` and `Cn1c2ccccc2c2c(NCC(C)(C)CN)nc3ccc(Br)cc3c21` are within 1.5-fold of each other in IC50: 0.425 µM for the first, 0.576 µM for the second.

`NCCCCNc1nc2ccccc2c2[nH]c3ccccc3c12` and `OCCCNc1nc2ccccc2c2[nH]c3ccccc3c12` are within 1.5-fold of each other in IC50: 0.739 µM for the first, 0.717 µM for the second.

Compared with `Cn1c2ccccc2c2c(NCC(C)(C)CN)nc3ccccc3c21`, `CN(C)CCCNc1nc2ccccc2c2c1c1ccccc1n2C` is 2.7-fold higher in IC50: 0.259 µM for the first, 0.701 µM for the second.

Going from `Cc1ccc2nc(NCCCN)c3c4ccccc4n(C)c3c2c1` to `Cn1c2ccccc2c2c(NCCCN)nc3ccc(Br)cc3c21`, the IC50 rises from 0.192 µM to 0.825 µM (4.3-fold).

Compared with `Cn1c2ccccc2c2c(Cl)nc3ccccc3c21`, `Clc1nc2ccccc2c2[nH]c3ccccc3c12` is 11-fold higher in IC50: 17.3 µM for the first, 193 µM for the second.

Going from `Cn1c2ccccc2c2c(NCCCNC(=O)Nc3ccccc3)nc3ccccc3c21` to `O=C(NCCCNc1nc2cccc(Br)c2c2[nH]c3ccccc3c12)Nc1ccccc1`, the IC50 rises from 0.108 µM to 3.62 µM (34-fold). The first is the more potent here.

`NCCCNc1nc2ccc(Br)cc2c2[nH]c3ccccc3c12` and `NCCCNc1nc2ccc(F)cc2c2[nH]c3ccccc3c12` are within 1.5-fold of each other in IC50: 0.891 µM for the first, 0.639 µM for the second.

First: c1ccc2c(c1)nc(NCC1CCCO1)c1c3ccccc3[nH]c21 (stereo not drawn)
Second: c1ccc2c(c1)nc(N1CCCNCC1)c1c3ccccc3[nH]c21
The IC50 of the first is 2-fold lower: 2.05 µM for the first, 4.11 µM for the second. The first is the more potent here.

Compared with `O=C(NCCCNc1nc2ccc([N+](=O)[O-])cc2c2[nH]c3ccccc3c12)Nc1ccccc1`, `Cc1ccc2nc(NCCCN)c3c4ccccc4[nH]c3c2c1` is 14-fold lower in IC50: 4.64 µM for the first, 0.322 µM for the second.

`CN(C)CCCNc1nc2ccc(Cl)cc2c2c1c1ccccc1n2C` and `CN(C)CCCNc1nc2ccc(Br)cc2c2c1c1ccccc1n2C` are within 1.5-fold of each other in IC50: 0.313 µM for the first, 0.457 µM for the second.

First: Cn1c2ccccc2c2c(NCCCN)nc3ccc(F)cc3c21
Second: Cn1c2ccccc2c2c(NCCCN)nc3ccc(Cl)cc3c21
The IC50 of the first is 2.1-fold lower: 0.292 µM for the first, 0.62 µM for the second.

Compared with `NCCCN1CCN(CCCNc2nc3ccccc3c3[nH]c4ccccc4c23)CC1`, `COc1ccc(Nc2nc3ccccc3c3[nH]c4ccccc4c23)c(OC)c1` is 8.5-fold higher in IC50: 1.78 µM for the first, 15.2 µM for the second. The first is the more potent here.

System: Plasmodium falciparum
Experiment: Antimalarial activity against erythrocytic stage of chloroquine-sensitive Plasmodium falciparum NF54 after 48 hrs by [3H]-hypoxanthine incorporation assay
Type: functional, organism-based
Conditions: not given
Summary of the method: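 ³H-hypoxanthine incorporation against P. falciparum NF54. DMSO stocks at 10 mg/mL were added to cultures in hypoxanthine-free RPMI 1640 with HEPES, NaHCO₃, neomycin and Albumax, using human A⁺ red cells at 2.5% haematocrit and 0.3% parasitaemia. Eleven 3-fold serial dilutions were tested. Incubation was under 4% CO₂/3% O₂/93% N₂. ³H-hypoxanthine was added after 48 h, followed by a further 24 h. Cells were harvested onto glass-fibre filters. IC₅₀ is the mean of two independent assays.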

Compared with `Cn1c2ccccc2c2c(NCC(C)(C)CN)nc3ccc(Cl)cc3c21`, `Cn1c2ccccc2c2c(NCC(C)(C)CN)nc3ccc(Br)cc3c21` is 1.6-fold lower in IC50: 0.0954 µM for the first, 0.0583 µM for the second.

Going from `NCCCCNc1nc2ccccc2c2[nH]c3ccccc3c12` to `OCCCNc1nc2ccccc2c2[nH]c3ccccc3c12`, the IC50 rises from 0.0361 µM to 0.227 µM (6.3-fold).

Going from `Cn1c2ccccc2c2c(NCC(C)(C)CN)nc3ccccc3c21` to `CN(C)CCCNc1nc2ccccc2c2c1c1ccccc1n2C`, the IC50 falls from 0.274 µM to 0.0932 µM (2.9-fold).

`Cc1ccc2nc(NCCCN)c3c4ccccc4n(C)c3c2c1` and `Cn1c2ccccc2c2c(NCCCN)nc3ccc(Br)cc3c21` are within 1.5-fold of each other in IC50: 0.0314 µM for the first, 0.0313 µM for the second.

`Cn1c2ccccc2c2c(Cl)nc3ccccc3c21` and `Clc1nc2ccccc2c2[nH]c3ccccc3c12` are within 1.5-fold of each other in IC50: 7.39 µM for the first, 10.2 µM for the second.

Going from `Cn1c2ccccc2c2c(NCCCNC(=O)Nc3ccccc3)nc3ccccc3c21` to `O=C(NCCCNc1nc2cccc(Br)c2c2[nH]c3ccccc3c12)Nc1ccccc1`, the IC50 rises from 0.0073 µM to 0.289 µM (40-fold).

Compared with `NCCCNc1nc2ccc(Br)cc2c2[nH]c3ccccc3c12`, `NCCCNc1nc2ccc(F)cc2c2[nH]c3ccccc3c12` is 1.6-fold higher in IC50: 0.0081 µM for the first, 0.013 µM for the second. The first is the more potent here.

First: c1ccc2c(c1)nc(NCC1CCCO1)c1c3ccccc3[nH]c21 (stereo not drawn)
Second: c1ccc2c(c1)nc(N1CCCNCC1)c1c3ccccc3[nH]c21
The IC50 of the first is 1.8-fold higher: 0.113 µM for the first, 0.0632 µM for the second.

`O=C(NCCCNc1nc2ccc([N+](=O)[O-])cc2c2[nH]c3ccccc3c12)Nc1ccccc1` and `Cc1ccc2nc(NCCCN)c3c4ccccc4[nH]c3c2c1` are within 1.5-fold of each other in IC50: 0.0242 µM for the first, 0.0361 µM for the second.

`CN(C)CCCNc1nc2ccc(Cl)cc2c2c1c1ccccc1n2C` and `CN(C)CCCNc1nc2ccc(Br)cc2c2c1c1ccccc1n2C` are within 1.5-fold of each other in IC50: 0.0409 µM for the first, 0.0486 µM for the second.

`Cn1c2ccccc2c2c(NCCCN)nc3ccc(F)cc3c21` and `Cn1c2ccccc2c2c(NCCCN)nc3ccc(Cl)cc3c21` are within 1.5-fold of each other in IC50: 0.0527 µM for the first, 0.0354 µM for the second.

Going from `NCCCN1CCN(CCCNc2nc3ccccc3c3[nH]c4ccccc4c23)CC1` to `COc1ccc(Nc2nc3ccccc3c3[nH]c4ccccc4c23)c(OC)c1`, the IC50 rises from 0.0264 µM to 0.317 µM (12-fold). The first is the more potent here.

System: not listed separately
Experiment: Selectivity index, ratio of IC50 for rat L6 cells to IC50 for erythrocytic stage of chloroquine-sensitive Plasmodium falciparum NF54
Type: toxicity, cell-based
Conditions: read-out: Ratio IC50
Summary of the method: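 Selectivity index is the L6 cytotoxicity IC₅₀ divided by the NF54 antiplasmodial IC₅₀. Each IC₅₀ is the mean of two independent assays.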

Going from `Cn1c2ccccc2c2c(NCC(C)(C)CN)nc3ccc(Cl)cc3c21` to `Cn1c2ccccc2c2c(NCC(C)(C)CN)nc3ccc(Br)cc3c21`, the selectivity ratio rises from 4.5 to 9.9.

Compared with `NCCCCNc1nc2ccccc2c2[nH]c3ccccc3c12`, `OCCCNc1nc2ccccc2c2[nH]c3ccccc3c12` is lower in selectivity ratio: 20.5 for the first, 3.2 for the second.

First: Cn1c2ccccc2c2c(NCC(C)(C)CN)nc3ccccc3c21
Second: CN(C)CCCNc1nc2ccccc2c2c1c1ccccc1n2C
The selectivity ratio of the first is lower: 0.9 for the first, 7.5 for the second.

First: Cc1ccc2nc(NCCCN)c3c4ccccc4n(C)c3c2c1
Second: Cn1c2ccccc2c2c(NCCCN)nc3ccc(Br)cc3c21
The selectivity ratio of the first is lower: 6.1 for the first, 26.3 for the second.

Going from `Cn1c2ccccc2c2c(Cl)nc3ccccc3c21` to `Clc1nc2ccccc2c2[nH]c3ccccc3c12`, the selectivity ratio rises from 2.3 to 18.9.

Going from `Cn1c2ccccc2c2c(NCCCNC(=O)Nc3ccccc3)nc3ccccc3c21` to `O=C(NCCCNc1nc2cccc(Br)c2c2[nH]c3ccccc3c12)Nc1ccccc1`, the selectivity ratio falls from 14.8 to 12.6.

Going from `NCCCNc1nc2ccc(Br)cc2c2[nH]c3ccccc3c12` to `NCCCNc1nc2ccc(F)cc2c2[nH]c3ccccc3c12`, the selectivity ratio falls from 110 to 49.1.

First: c1ccc2c(c1)nc(NCC1CCCO1)c1c3ccccc3[nH]c21 (stereo not drawn)
Second: c1ccc2c(c1)nc(N1CCCNCC1)c1c3ccccc3[nH]c21
The selectivity ratio of the first is lower: 18.1 for the first, 65 for the second.

First: O=C(NCCCNc1nc2ccc([N+](=O)[O-])cc2c2[nH]c3ccccc3c12)Nc1ccccc1
Second: Cc1ccc2nc(NCCCN)c3c4ccccc4[nH]c3c2c1
The selectivity ratio of the first is higher: 192 for the first, 8.9 for the second.

Compared with `CN(C)CCCNc1nc2ccc(Cl)cc2c2c1c1ccccc1n2C`, `CN(C)CCCNc1nc2ccc(Br)cc2c2c1c1ccccc1n2C` is higher in selectivity ratio: 7.7 for the first, 9.4 for the second.

Going from `Cn1c2ccccc2c2c(NCCCN)nc3ccc(F)cc3c21` to `Cn1c2ccccc2c2c(NCCCN)nc3ccc(Cl)cc3c21`, the selectivity ratio rises from 5.5 to 17.5.

Compared with `NCCCN1CCN(CCCNc2nc3ccccc3c3[nH]c4ccccc4c23)CC1`, `COc1ccc(Nc2nc3ccccc3c3[nH]c4ccccc4c23)c(OC)c1` is lower in selectivity ratio: 67.3 for the first, 48 for the second.
